Assay outcomes deposited in PubChem BioAssay by several laboratories.
Hits are enriched below; roughly 2.2% of the tested compounds scored in any of these assays.
C8 TRAIL sens = viability loss with TRAIL in NB7+C8 cells, primary screen, TRAIL sensitizer project, cell-based, ATPlite luminescence; AID 624354, 2012; inhibition (viability loss, TRAIL sensitization), % at 10 µM; 360,000 tested, 1% active;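 active means compounds causing at least 50% loss of cell viability in the single-dose screen, relative to plate controls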
FLuc inhib CS = firefly luciferase enzyme inhibitors, primary screen, artefact control for luciferase-based inhibitor screens, biochemical, luminescence, ATPLite; 10 min; inhibition, % at 10 µM; 200,000 tested, 1.5% active; AID 1006, 2008;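 active means inhibition above about 50% when tested at 10 µM, limit read from the data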
Target sequence (P08659 whole entry, looked up): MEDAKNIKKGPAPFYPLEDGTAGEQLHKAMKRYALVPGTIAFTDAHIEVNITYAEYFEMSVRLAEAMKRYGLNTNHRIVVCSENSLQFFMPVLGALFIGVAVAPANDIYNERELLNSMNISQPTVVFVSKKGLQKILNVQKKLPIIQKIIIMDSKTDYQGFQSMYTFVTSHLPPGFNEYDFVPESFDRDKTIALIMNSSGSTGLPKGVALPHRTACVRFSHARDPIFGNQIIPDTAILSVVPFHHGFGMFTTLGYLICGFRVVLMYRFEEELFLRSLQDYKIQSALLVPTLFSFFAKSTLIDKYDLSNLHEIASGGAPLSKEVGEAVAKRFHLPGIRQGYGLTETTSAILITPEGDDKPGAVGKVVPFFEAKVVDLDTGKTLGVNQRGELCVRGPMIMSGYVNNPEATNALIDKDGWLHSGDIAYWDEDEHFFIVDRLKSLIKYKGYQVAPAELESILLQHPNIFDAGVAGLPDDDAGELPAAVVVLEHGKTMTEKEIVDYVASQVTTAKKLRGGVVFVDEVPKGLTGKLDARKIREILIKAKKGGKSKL
STAT3 inh-1 = IL-6 driven STAT3 reporter inhibitors, primary screen, U3A cells, luciferase, luminescence, MLSCN library; inhibition, % at 5.5 µM; AID 862, 2007; IL-6 STAT3-luciferase reporter; host cell line lacks STAT1; 190,000 tested, 0.89% active;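 active means inhibition above the mean inhibition across all screened compounds plus 3 SD, cut at about 44% in these data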;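 further: 0% = DMSO only wells and 100% = 100 µM nifuroxazide control wells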
HSP90 refold inh = HSP90 inhibitors, primary screen, cell lysate, luminescence. Heat shock protein HSP 90 (rabbit reticulocyte lysate; luciferase refolding). Rabbit reticulocyte lysate, luciferase refolding luminescence, 3 h. inhibition, % at 5.6 µM. 290,000 tested, 0.91% active;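 active means inhibition above the screen-wide mean plus 3 SD, computed separately per campaign, cut at about 16% in these data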;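 further: 0% = DMSO wells and 100% = 60 µM geldanamycin wells; inhibitors lower the luminescence because luciferase stays unfolded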
PPC-1+TRAIL kill = compounds killing PPC-1 cancer cells with TRAIL present, primary screen, TRAIL potentiator project, ATPLite luminescence, uHTS; PPC-1 cells + TRAIL, ATPLite viability luminescence; cell killing (% activity), % at 4 µM or 5 µM; 220,000 tested, 0.41% active;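 active means cell killing above 50% in the first pass at 4 µM, then a duplicate retest at 5 µM averaging 50% or more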;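 further: plate controls were cells with TRAIL plus DMSO for no effect and medium-only wells lacking cells for full effect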
FLuc stim CS = FLuc activators, initial screening, artefact control for FLuc-dependent activation tests, biochemical, ATPlite luminescence; ATPlite luciferase biochemical, 10 min; 0 = ATP-free wells, 1 = DMSO control; Luciferin 4-monooxygenase (Photinus pyralis), P08659; 200,000 tested, under 10 active; AID 1027, 2008; activation factor at 10 µM;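 active means luciferase activation factor, scaled between plate controls, of at least 2 with compound at 10 µM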
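Assay system – cell-free luciferase reagent · Medium – PBS-based ATP solution · Dosing – test compounds dosed from 2 mM stocks in 100% DMSO · Timing – 10 min, room temperature · Technique – light output (luminescence) · Measure – luminescence gain marking luciferase activators · Controls – No-ATP low control, compound-free enzyme-plus-ATP high control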
STAT3 inh-2 = STAT3 reporter inhibitors, retest of hits, confirmation, U3A cells, luciferase, luminescence; inhibition, % at 5.7 µM; shares compounds with STAT3 inh-1; 1,200 tested, 45% active; IL-6 STAT3 luciferase reporter; cell line lacks STAT1;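 active means inhibition above the hit cutoff computed for the primary STAT3 screen, cut at about 44% in these data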;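 further: 0% = IL-6 plus DMSO and 100% = IL-6 plus nifuroxazide control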
NFkB inh 2 = NF-kB reporter inhibitors in human cells, confirmation, counter-screen for STAT3 inhibitor project, cell-based, HEK293T, luciferase, TNF-alpha stimulus. shares compounds with STAT3 inh-1. TNF-alpha induced. inhibition, % at 5.7 µM. 1,200 tested, 36% active;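 active means inhibition above the mean of solvent-only control wells plus 3 SD, cutoff set per campaign, cut at about 13% in these data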;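 further: 0% = TNF-alpha with DMSO and 100% = TNF-alpha with MG high control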
STAT1 inh 2 = STAT1 reporter inhibitors, IFN-gamma induced, confirmation, counter-screen for STAT3 inhibitor project, cell-based, NIH 3T3, luciferase luminescence; NIH 3T3 STAT1-luciferase reporter; 1,200 tested, 27% active; inhibition, % at 5.7 µM; shares compounds with STAT3 inh-1;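 active means inhibition above the mean plus 3 SD of solvent-only control wells, limit set per screening run, cut at about 16% in these data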;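 further: 0% = DMSO with IFN-gamma and 100% = nifuroxazide control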
HSP90 inh confirm = HSP90 inhibitors, confirmation, cell lysate, luminescence | AID 1846, 2009 | rabbit reticulocyte lysate, luciferase refolding luminescence, 3 h | shares compounds with HSP90 refold inh | 2,300 tested, 64% active | inhibition, % at 5.9 µM; in the data active means inhibition above about 18%;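 further: 0% = vehicle wells and 100% = reference inhibitor wells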
luciferase ctr = firefly luciferase inhibitors, HSP90 counter-screen, confirmation, artefact control for HSP90 inhibitor project, biochemical, luminescence, triplicate. 2,300 tested, 48% active. shares compounds with HSP90 refold inh. purified native firefly luciferase. inhibition, % at 5.9 µM;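 active means inhibition above the mean inhibition of all tested sample wells plus 3 SD, cut at about 10% in these data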;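 further: 0% = DMSO with luciferase and 100% = wells lacking luciferase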
* = called active by the depositor.

Results for Clc1ccc(-c2nnc(NC3=NCCCCC3)o2)cc1 ?
C8 TRAIL sens: 47; FLuc inhib CS: 78*; STAT3 inh-1: 80*; HSP90 refold inh: 45*; PPC-1+TRAIL kill: 48; FLuc stim CS: 0.2; STAT3 inh-2: 48*; NFkB inh 2: 19*; STAT1 inh 2: -48; HSP90 inh confirm: 71*; luciferase ctr: 68*

Results for O=C(CN1C(=O)NC2(CCc3ccccc32)C1=O)c1c[nH]c2ccccc12 (configuration not stated) ?
C8 TRAIL sens: 8

How did CC(=O)Nc1ccc(C(=O)Nc2ccc3c(c2)OCCO3)cc1 do in these assays?
C8 TRAIL sens: 18; HSP90 refold inh: -1

How did CC(=O)/C(N=Nc1ccc2c(c1)OCCO2)=C(\C)O do in these assays?
C8 TRAIL sens: 6; FLuc inhib CS: 30; STAT3 inh-1: 68*; HSP90 refold inh: 25*; PPC-1+TRAIL kill: 5; FLuc stim CS: 0.7; STAT3 inh-2: -6; NFkB inh 2: -10; STAT1 inh 2: -92; HSP90 inh confirm: 45*; luciferase ctr: 56*

Results for Cc1cccc(NC(=O)CN(CC2CCCO2)C(=O)c2ccc(S(C)(=O)=O)cc2)c1C (configuration not stated) ?
C8 TRAIL sens: -8

What do the screens show for `N#CCCNS(=O)(=O)c1ccc(C(=O)OCCCOC(=O)c2ccc(S(=O)(=O)NCCC#N)cc2)cc1`?
C8 TRAIL sens: -2; HSP90 refold inh: -3

What do the screens show for `O=C(N(c1ccccc1)c1ccccc1)N(c1ccccc1)c1ccccc1`?
C8 TRAIL sens: 11; HSP90 refold inh: 8; PPC-1+TRAIL kill: 19

Results for N/C(=N\N=C\c1ccc2c(c1)OCO2)c1nonc1N ?
C8 TRAIL sens: 40; FLuc inhib CS: 78*; STAT3 inh-1: 54*; HSP90 refold inh: 21*; PPC-1+TRAIL kill: 19; FLuc stim CS: 0.2; STAT3 inh-2: 33; NFkB inh 2: -14; STAT1 inh 2: -98; HSP90 inh confirm: 54*; luciferase ctr: 37*

What do the screens show for `CC(=O)Nc1ccccc1OCC(=O)c1cc(C)n(Cc2cccs2)c1C`?
C8 TRAIL sens: 26; FLuc inhib CS: 4; STAT3 inh-1: 79*; HSP90 refold inh: 47*; PPC-1+TRAIL kill: 14; FLuc stim CS: 1; STAT3 inh-2: 84*; NFkB inh 2: 27*; STAT1 inh 2: -16; HSP90 inh confirm: 69*; luciferase ctr: -15

How did Cc1nc(C)c(C(=O)Nc2ncc([N+](=O)[O-])s2)o1 do in these assays?
C8 TRAIL sens: 8; FLuc inhib CS: 26; STAT3 inh-1: 68*; HSP90 refold inh: 47*; PPC-1+TRAIL kill: 26; FLuc stim CS: 0.7; STAT3 inh-2: 20; NFkB inh 2: -4; STAT1 inh 2: -80; HSP90 inh confirm: 66*; luciferase ctr: 41*
